In assay [1] the target is T1, Vitamin D3 receptor (Homo sapiens) (UniProt P11473).
T1 sequence (whole entry): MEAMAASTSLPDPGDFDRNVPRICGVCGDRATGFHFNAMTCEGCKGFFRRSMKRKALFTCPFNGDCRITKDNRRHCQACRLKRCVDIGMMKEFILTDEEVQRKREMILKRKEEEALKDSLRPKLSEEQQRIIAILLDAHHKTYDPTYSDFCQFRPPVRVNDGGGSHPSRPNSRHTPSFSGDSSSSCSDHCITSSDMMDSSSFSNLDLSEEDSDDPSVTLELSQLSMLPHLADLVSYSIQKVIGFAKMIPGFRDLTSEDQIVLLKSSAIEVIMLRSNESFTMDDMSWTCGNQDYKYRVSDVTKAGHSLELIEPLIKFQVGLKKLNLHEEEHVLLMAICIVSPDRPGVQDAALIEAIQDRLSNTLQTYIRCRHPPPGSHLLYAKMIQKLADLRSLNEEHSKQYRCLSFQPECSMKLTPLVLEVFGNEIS
The assay is described as follows: Activation of VDR (unknown origin) transfected in CHO-K1 cells assessed as luciferase activity at 5 uM measured after 24 hrs by Steady-Glo luciferase assay. Format: cell-based. Conditions: filed as activator. The method, boiled down:
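CHO-K1 cells transfected with a VDRE-driven luciferase reporter, then treated with compounds at 5 μM in lipid-free medium. 25(OH)D3 run in parallel as control, DMSO as negative control. Luciferase read-out, mean ± SD.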

The subject of assay [2] is CHO-K1. The assay is described as follows: Downregulation of SCAP protein level in CHO-K1 cells harbouring FLAG-SCAP (1 to 767 residues) at 15 uM measured after 24 hrs by Western blot analysis. The format is functional, cell-based. Conditions: Cricetulus griseus. The method, boiled down:
(§1)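 Wild-type CHO-K1 cells or CHO-K1 cells overexpressing FLAG-SCAP(1–767) held in lipid-free medium with 15 μM compound for 24 h. Lysis in RIPA with protease inhibitors, 20 000g spin, BCA protein assay, SDS-PAGE and immunoblot. Endogenous SCAP probed with anti-hamster SCAP, the overexpressed form with anti-FLAG M2, actin as loading control. HRP chemiluminescence detection.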

The subject of assay [3] is CHO-K1. In words: Inhibition of SREBP/SCAP (unknown origin) transfected with CHO-K1 cells cotransfected with pSRE-Luc/pAC-beta-gal at 5 uM measured after 24 hrs by Steady-Glo luciferase assay. Format: cell-based. Conditions: Homo sapiens. The essentials: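 CHO-K1 cells transfected with an SRE-controlled luciferase reporter, exposed to compounds at 5 μM in lipid-free medium. 25(OH)D3 tested alongside as control. Luciferase signal reported as mean ± SD.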

The nature of assay [4]: Inhibition of SREBP/SCAP (unknown origin) transfected with CHO-K1 cells cotransfected with pSRE-Luc/pAC-beta-gal measured after 24 hrs by Steady-Glo luciferase assay. Conditions: CHO-K1, 24 h. Format: cell-based. The essentials:
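IC50 taken from a dose-response in CHO-K1 cells transfected with an SRE-driven luciferase reporter. Cells were treated with various compound concentrations in lipid-free medium. Luciferase read-out, mean ± SD.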

Assay [5] has as its system CHO-K1. The assay is described as follows: Downregulation of SCAP protein level in wild type CHO-K1 cells at 15 uM measured after 24 hrs by Western blot analysis. Format: functional, cell-based. Conditions: Cricetulus griseus. The essentials: as §1

Active and inactive are the calls of the source. The rule behind the calls is not given here.

As to `C[C@H](CCC(F)(F)C(C)(C)O)[C@H]1CC[C@H]2/C(=C/Cn3nnc(-c4ccc(Cl)cc4)n3)CCC[C@]12C`, the outcome in assay [1] was Active.

Take `Cc1ccc(-c2nnn(C/C=C3\CCC[C@]4(C)[C@@H]([C@H](C)CCC(F)(F)C(C)(C)O)CC[C@@H]34)n2)cc1`: the outcome in assay [1] was Active.

Take `C[C@H](CCC(F)(F)C(C)(C)O)[C@H]1CC[C@H]2/C(=C/Cn3nnnc3-c3ccc(Cl)cc3)CCC[C@]12C`: the outcome in assay [1] was Active.

On to `Cc1cccc(-c2nnnn2C/C=C2\CCC[C@]3(C)[C@@H]([C@H](C)CCC(F)(F)C(C)(C)O)CC[C@@H]23)c1`, for which the result in the assay on CHO-K1 [2] and in the assay with CHO-K1 [5] was Active. The inhibition entry with CHO-K1 [3] was “Active”. This compound also showed an IC50 in assay [4] of 1400 nM.

As to `C=C1CC[C@H](O)C/C1=C/C=C1\CCC[C@]2(C)[C@@H]([C@H](C)CCCC(C)(C)O)CC[C@@H]12`, the result with CHO-K1 [2] and with CHO-K1 [5] was Active.

Regarding `Cc1ccc(-c2nnnn2C/C=C2\CCC[C@]3(C)[C@@H]([C@H](C)CCC(F)(F)C(C)(C)O)CC[C@@H]23)cc1`, the result in assay [1] was Active.

As for `C[C@H](CCC(F)(F)C(C)(C)O)[C@H]1CC[C@H]2/C(=C/Cn3nnc(-c4ccccc4Cl)n3)CCC[C@]12C`, the result with CHO-K1 [2] and with CHO-K1 [5] was Active. For the same compound, the inhibition entry in the assay on CHO-K1 [3] was “Active”. The IC50 in assay [4] came to 2000 nM.

Consider `C[C@H](CCC(F)(F)C(C)(C)O)[C@H]1CC[C@H]2/C(=C/Cn3nnnc3-c3ccc(C(F)(F)F)cc3)CCC[C@]12C`, for which, in assay [1], the result was Active.

`C[C@H](CCC(F)(F)C(C)(C)O)[C@H]1CC[C@H]2/C(=C/Cn3nnc(-c4ccc(C(F)(F)F)cc4)n3)CCC[C@]12C`: the outcome in assay [1] was Active.

`C[C@H](CCC(F)(F)C(C)(C)O)[C@H]1CC[C@H]2/C(=C/Cn3nnnc3-c3ccccc3)CCC[C@]12C`: the result in the assay with CHO-K1 [2] and with CHO-K1 [5] was Active. In assay [4], the midpoint of inhibition, the IC50, lay at 3500 nM.

The record behind these values is ChEMBL document CHEMBL5329185, “Structure-activity relationship studies on vitamin D-based selective SREBP/SCAP inhibitor KK-052” (RSC Med Chem, 2023).
